# Results as given in ChEMBL document CHEMBL3758144, “Dihydroisocoumarin Derivatives from Marine-Derived Fungal Isolates and Their Anti-inflammatory Effects in Lipopolysaccharide-Induced BV2 Microglia” (J Nat Prod, 2015).
# The source made the active and inactive calls. The calls are words filed in the database; no cut-off is given here.
# Tests used:
# [1] = target: T1, NF-kappa-B inhibitor alpha (Homo sapiens) (UniProt P25963); assay: Inhibition of IkappaB-alpha phosphorylation in LPS-induced […] BV2 cells pretreated for 30 mins followed by LPS stimulation for 30 mins by Western blot analysis; format: cell-based; conditions: BV-2
# T1 sequence (whole entry): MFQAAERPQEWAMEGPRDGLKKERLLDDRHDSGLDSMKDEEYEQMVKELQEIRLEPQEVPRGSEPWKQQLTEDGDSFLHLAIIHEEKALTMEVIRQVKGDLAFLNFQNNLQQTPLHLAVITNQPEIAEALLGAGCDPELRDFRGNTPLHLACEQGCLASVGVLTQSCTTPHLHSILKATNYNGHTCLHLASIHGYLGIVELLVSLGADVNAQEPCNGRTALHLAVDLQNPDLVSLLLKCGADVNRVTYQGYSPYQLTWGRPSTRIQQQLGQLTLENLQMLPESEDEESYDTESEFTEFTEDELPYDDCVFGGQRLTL
# Procedure, shortened: (§1)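 BV2 microglia pretreated 30 min with test agent (20, 40, 80 μM), then LPS for 30 min. Cytosolic and nuclear fractions prepared with NE-PER reagents. Western blot for IκB-α, phospho-IκB-α, p65 and p50. Densitometry normalized to β-actin (cytosol) or PCNA (nucleus). Mean of three experiments ± SD.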
# [2] = target: T1, NF-kappa-B inhibitor alpha (Homo sapiens); assay: Inhibition of IkappaB-alpha degradation in LPS-induced […] BV2 cells pretreated for 30 mins followed by LPS stimulation for 30 mins by Western blot analysis; format: cell-based; conditions: BV-2; procedure, shortened: as §1
# [3] = Effect on ERK expression in […] BV2 cells at 20 to 80 uM pretreated for 30 mins followed by LPS stimulation for 30 mins by Western blot analysis; format: ADME, cell-based; conditions: bv-2, 0.5 h
# Procedure, shortened: (§2)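 BV2 microglia pretreated 30 min with test agent (20−80 μM), then LPS 1 μg/mL for 30 min. Total and phosphorylated ERK, JNK and p38 detected by Western blot (SDS-PAGE, nitrocellulose, ECL).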
# [4] = test system: BV-2; assay: Inhibition of LPS-induced iNOS expression in […] BV2 cells pretreated for 30 mins followed by LPS stimulation measured for 24 hrs by Western blot analysis; format: functional, cell-based; conditions: Mus musculus
# Procedure, shortened: (§3)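 BV2 microglia pretreated 30 min with test agent at 20−80 μM, then LPS 1 μg/mL for 24 h. Lysates in 20 mM Tris-HCl pH 7.4 with protease inhibitors, protein by Lowry. SDS-PAGE, nitrocellulose transfer, milk block, ECL detection. Band densitometry normalized to β-actin.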
# [5] = test system: BV-2; assay: (§4) Antiinflammatory activity in LPS-induced […] BV2 cells assessed as reduction in NO production pretreated for 30 mins followed by LPS stimulation measured for 24 hrs by Greiss assay; format: functional, cell-based; conditions: Mus musculus
# Procedure, shortened: (§5)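 BV2 microglia in DMEM with 10% heat-inactivated FBS, penicillin/streptomycin and 2 mM L-glutamine at 37 °C, 5% CO2. Pretreated 30 min with test agent (10−80 μM range), then LPS 1 μg/mL for 24 h. Nitrite in supernatant measured by Griess reagent, absorbance at 525 nm. IC50 from mean of three experiments ± SD.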
# [6] = as §4; format: functional, cell-based; conditions: BV-2; procedure, shortened: as §5
# [7] = target: T2, Nuclear factor NF-kappa-B p105 subunit (Homo sapiens) (UniProt P19838); assay: Inhibition of LPS-induced p50 translocation from cytosol to nucleus in […] BV2 cells pretreated for 30 mins followed by LPS stimulation for 30 mins by Western blot analysis; format: cell-based; conditions: BV-2; procedure, shortened: as §1
# T2 sequence (whole entry): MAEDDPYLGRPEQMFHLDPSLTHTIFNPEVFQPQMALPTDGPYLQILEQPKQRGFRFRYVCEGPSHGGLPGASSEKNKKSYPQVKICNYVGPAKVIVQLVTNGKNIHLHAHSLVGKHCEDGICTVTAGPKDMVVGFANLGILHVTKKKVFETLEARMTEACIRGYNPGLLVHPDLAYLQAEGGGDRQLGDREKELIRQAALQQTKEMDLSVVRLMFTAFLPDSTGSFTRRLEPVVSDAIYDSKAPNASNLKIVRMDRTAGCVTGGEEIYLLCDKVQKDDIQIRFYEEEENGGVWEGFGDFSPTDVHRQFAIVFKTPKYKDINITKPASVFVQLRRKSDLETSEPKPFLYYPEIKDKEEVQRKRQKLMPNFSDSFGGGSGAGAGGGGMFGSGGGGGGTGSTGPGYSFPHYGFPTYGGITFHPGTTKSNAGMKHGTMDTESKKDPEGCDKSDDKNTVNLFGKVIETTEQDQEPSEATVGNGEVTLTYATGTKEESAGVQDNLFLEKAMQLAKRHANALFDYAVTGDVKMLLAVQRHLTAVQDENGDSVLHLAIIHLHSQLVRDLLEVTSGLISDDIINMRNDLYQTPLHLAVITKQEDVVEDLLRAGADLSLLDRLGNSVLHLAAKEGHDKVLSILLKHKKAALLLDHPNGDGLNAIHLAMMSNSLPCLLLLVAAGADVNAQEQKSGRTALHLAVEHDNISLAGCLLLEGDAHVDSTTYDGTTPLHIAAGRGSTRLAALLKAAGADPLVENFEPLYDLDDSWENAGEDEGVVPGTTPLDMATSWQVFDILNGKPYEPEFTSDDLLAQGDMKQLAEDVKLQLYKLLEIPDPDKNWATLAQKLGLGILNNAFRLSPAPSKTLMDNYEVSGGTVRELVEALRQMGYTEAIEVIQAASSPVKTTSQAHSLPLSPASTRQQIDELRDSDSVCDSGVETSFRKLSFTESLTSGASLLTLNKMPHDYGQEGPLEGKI
# [8] = test system: BV-2; assay: (§6) Antiinflammatory activity in LPS-induced […] BV2 cells assessed as reduction in PGE2 production pretreated for 30 mins followed by LPS stimulation measured for 24 hrs by ELISA; format: functional, cell-based; conditions: Mus musculus
# Procedure, shortened: (§7)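 BV2 microglia cultured in 24-well plates and preincubated 30 min with test agent (10−80 μM range), then stimulated 24 h with LPS 1 μg/mL. Supernatant PGE2 quantified by ELISA kit. IC50 from mean of three experiments ± SD.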
# [9] = as §6; format: functional, cell-based; conditions: BV-2; procedure, shortened: as §7
# [10] = test system: p38 MAPK (Mus musculus); assay: Inhibition of p38 phosphorylation in mouse BV2 cells pretreated for 30 mins followed by LPS stimulation for 30 mins by Western blot analysis; conditions: BV-2
# [11] = target: Transcription factor p65 (Homo sapiens) (UniProt Q04206); assay: Inhibition of LPS-induced p65 translocation from cytosol to nucleus in […] BV2 cells pretreated for 30 mins followed by LPS stimulation for 30 mins by Western blot analysis; format: cell-based; conditions: BV-2; procedure, shortened: as §1
# [12] = Effect on JNK expression in […] BV2 cells at 20 to 80 uM pretreated for 30 mins followed by LPS stimulation for 30 mins by Western blot analysis; format: ADME, cell-based; conditions: bv-2, 0.5 h; procedure, shortened: as §2
# [13] = test system: BV-2; assay: Inhibition of LPS-induced COX2 expression in […] BV2 cells pretreated for 30 mins followed by LPS stimulation measured for 24 hrs by Western blot analysis; format: functional, cell-based; conditions: Mus musculus; procedure, shortened: as §3
# [14] = Effect on p38 expression in […] BV2 cells at 20 to 80 uM pretreated for 30 mins followed by LPS stimulation for 30 mins by Western blot analysis; format: ADME, cell-based; conditions: bv-2, 0.5 h; procedure, shortened: as §2
# [15] = test system: JNK (Mus musculus); assay: Inhibition of JNK phosphorylation in mouse BV2 cells at 20 to 80 uM pretreated for 30 mins followed by LPS stimulation for 30 mins by Western blot analysis; conditions: BV-2
# [16] = test system: BV-2; assay: Inhibition of ERK phosphorylation in […] BV2 cells at 20 to 80 uM pretreated for 30 mins followed by LPS stimulation for 30 mins by Western blot analysis; format: cell-based; procedure, shortened: as §2
# [17] = Cytotoxicity against […] BV2 cells at 10 to 80 uM by MTT assay; format: cell-based; conditions: bv-2, 80 µM
# Procedure, shortened: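 MTT added to BV2 cell suspension (1 × 10^5 cells/mL), incubated 30 min. Formazan dissolved in acidic 2-propanol and read at 540 nm. Compounds tested at 10−80 μM.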
# Sequence of Transcription factor p65 (Homo sapiens) (Q04206 whole entry): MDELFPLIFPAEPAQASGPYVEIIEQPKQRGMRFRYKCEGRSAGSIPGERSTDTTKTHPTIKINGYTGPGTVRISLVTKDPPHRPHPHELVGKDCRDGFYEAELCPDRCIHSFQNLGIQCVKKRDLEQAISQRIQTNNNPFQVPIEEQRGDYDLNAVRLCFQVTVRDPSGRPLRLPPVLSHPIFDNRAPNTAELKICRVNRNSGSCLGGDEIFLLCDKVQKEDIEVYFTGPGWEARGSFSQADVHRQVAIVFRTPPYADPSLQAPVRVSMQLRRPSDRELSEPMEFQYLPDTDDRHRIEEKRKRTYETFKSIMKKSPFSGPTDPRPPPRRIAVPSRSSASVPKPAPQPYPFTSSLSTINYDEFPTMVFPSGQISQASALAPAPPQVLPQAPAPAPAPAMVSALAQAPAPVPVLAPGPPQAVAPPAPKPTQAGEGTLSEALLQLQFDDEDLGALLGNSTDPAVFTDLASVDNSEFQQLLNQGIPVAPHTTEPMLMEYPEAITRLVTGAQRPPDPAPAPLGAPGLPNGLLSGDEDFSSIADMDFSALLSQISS
Compound,inhibition [1],inhibition [2],IC50 [6],inhibition [7],IC50 [9],Activity [10],inhibition [11],inhibition [15],Activity [3],inhibition [4],Activity [5],Activity [8],Activity [12],inhibition [13],Activity [14],inhibition [16],Activity [17]
COc1cc(O)cc2c1C(=O)O[C@@H](C[C@H]1CCC[C@H](C)O1)C2,,,28 µM,,30 µM,,,,,Dose-dependent effect,Dose-dependent effect,Dose-dependent effect,,Dose-dependent effect,,,Non-toxic
C[C@@H]1O[C@@H](C[C@H]2Cc3cc(O)cc(O)c3C(=O)O2)CC[C@@H]1O,,,20 µM,,23 µM,,,,,Dose-dependent effect,Dose-dependent effect,Dose-dependent effect,,Dose-dependent effect,,,Non-toxic
COc1cc(O)c2c(c1)C[C@H](C[C@H]1CCC[C@H](C)O1)OC2=O,,,21 µM,,21 µM,,,,,Dose-dependent effect,Dose-dependent effect,Dose-dependent effect,,Dose-dependent effect,,,Non-toxic

# More lines, main results first:
inhibition [1],inhibition [2],IC50 [6],inhibition [7],IC50 [9],Activity [10],inhibition [11],inhibition [15],Compound,Activity [3],inhibition [4],Activity [5],Activity [8],Activity [12],inhibition [13],Activity [14],inhibition [16],Activity [17]
Dose-dependent effect,Dose-dependent effect,33 µM,Dose-dependent effect,34 µM,Dose-dependent effect,Dose-dependent effect,inactive,C[C@H]1CCC[C@H](C[C@H]2Cc3cc(O)cc(O[C@H]4O[C@H](CO)[C@@H](O)[C@H]4O)c3C(=O)O2)O1,Non-toxic,Dose-dependent effect,Dose-dependent effect,Dose-dependent effect,Non-toxic,Dose-dependent effect,Non-toxic,inactive,Non-toxic
,,65 µM,,61 µM,,,,C[C@H]1C[C@@H](O)C[C@H](C[C@H]2Cc3cc(O)cc(O)c3C(=O)O2)O1,,Dose-dependent effect,Dose-dependent effect,Dose-dependent effect,,Dose-dependent effect,,,Non-toxic
,,24 µM,,27 µM,,,,C[C@H]1CCC[C@H](C[C@H]2Cc3cc(O)cc(O)c3C(=O)O2)O1 [CLADOSPORIN],,Dose-dependent effect,Dose-dependent effect,Dose-dependent effect,,Dose-dependent effect,,,Non-toxic
